Consider five compounds from ChEMBL document CHEMBL3739400, “Penicyclones A-E, Antibacterial Polyketides from the Deep-Sea-Derived Fungus Penicillium sp. F23-2” (J Nat Prod, 2015).

Each structure is given as a SMILES string. Converted amounts (≈) assume the structure as drawn.

The IC50 is the point on the concentration scale where inhibition reaches its midpoint. The term MIC denotes the lowest concentration that inhibits growth of the organism.

The nature of assay [1]: Cytotoxicity against human Bel7402 cells assessed as reduction in cell viability by MTT assay. The format is functional, cell-based. Conditions: Bel-7402. The method in brief:
(§1)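 Cytotoxicity was measured by MTT assay on HeLa (human cervical cancer) and BEL-7402 (human hepatocellular carcinoma) cell lines, with doxorubicin as the positive control.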
For orientation: Tetrazolium assays rely on reduction of a dye to a coloured formazan, in cell work by metabolically active cells.

Assay [2] relates to A549. Kind of assay: Cytotoxicity against human A549 cells assessed as reduction in cell viability by sulforhodamine B assay. The format is functional, cell-based. A general note: The SRB assay estimates cell density from bound dye.
For assay [3], the system named is HEK293. Kind of assay: Cytotoxicity against HEK293 cells assessed as reduction in cell viability by sulforhodamine B assay. The assay is classed as cell-based. Conditions: Homo sapiens.
Assay [4] deals with HeLa. Kind of assay: Cytotoxicity against human HeLa cells assessed as reduction in cell viability by MTT assay. The format is functional, cell-based. The method in brief: as §1
A short description of assay [5]: Cytotoxicity against human HCT116 cells assessed as reduction in cell viability by sulforhodamine B assay. The assay is classed as functional, cell-based. The note with it: HCT-116.
Assay [6] relates to Staphylococcus aureus. Kind of assay: Antibacterial activity against Staphylococcus aureus ATCC 6538 assessed as growth inhibition after 24 hrs by broth microdilution method. The format is functional. Conditions: ATCC 6538, 24 h. An outline of the steps: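 Broth microdilution assay against Staphylococcus aureus, with penicillin G as the positive control.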
A general note: Broth dilution looks for growth in wells or tubes with falling amounts of substance.

For the compound `COC(=O)[C@H](C)CC[C@@]1(O)C(=O)C=C(C)[C@@H](O)[C@H]1O`, the half-maximal inhibitory concentration (IC50) in assay [1], in assay [2], in assay [3], in assay [4] and in assay [5] was above 50 µM in each case. Moreover, the MIC in assay [6] turned out to be 0.9 µg/mL (≈ 3.31 µM).

Consider `CC1=CC(=O)[C@](O)(CC[C@@H](C)C(=O)O)[C@H](O)[C@@H]1O`, for which the IC50 in assay [1], in assay [2], in assay [3], in assay [4] and in assay [5] was above 50 µM throughout. In addition, the minimal inhibitory concentration (MIC) in assay [6] came to 1 µg/mL (≈ 3.87 µM).

`CC1=CC(=O)[C@]2(C/C=C(\C)CCC(=O)O)O[C@@H]2[C@@H]1O`: the IC50 in assay [1], in assay [2], in assay [3], in assay [4] and in assay [5] was above 50 µM each time. Moreover, the MIC in assay [6] was found to be 0.5 µg/mL (≈ 1.88 µM).

As for `CC1=CC(=O)[C@]2(CC/C(C)=C/CC(=O)O)O[C@@H]2[C@@H]1O`, the half-maximal inhibitory concentration (IC50) in assay [1], in assay [2], in assay [3], in assay [4] and in assay [5] was above 50 µM throughout. For the same compound, the MIC in assay [6] stood at 0.8 µg/mL (≈ 3 µM).

For the compound `CC1=CC(=O)[C@]2(CC[C@@H](C)C(=O)O2)[C@H](O)[C@@H]1O`, the IC50 in assay [1], in assay [2], in assay [3], in assay [4] and in assay [5] was above 50 µM in each case. For the same compound, the minimum inhibitory concentration (MIC) in assay [6] stood at 0.3 µg/mL (≈ 1.25 µM).
